Test results taken from PubChem BioAssay AID624466 (The Scripps Research Institute Molecular Screening Center, 2012).
The whole screen tested about 360,000 compounds, of which about 5,400 (1.5%) were called active.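 The calls were made as follows: active = inhibition above a per-plate cutoff, the mean inhibition of test compounds on that plate plus 3 SD (cut at about 49% in these data); inactive = the rest.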 The entries come from a sample that favours actives as a whole.

target: Trace amine-associated receptor 1 (Homo sapiens) (UniProt Q96RJ0); assay: blockers of beta-PEA-driven TAAR1 calcium signal – Fluo-8 calcium fluorescence, CHO RD-HGA16 cells, primary screen (AID 624466); details: CHO RD-HGA16 TAAR1, Fluo-8 calcium fluorescence, antagonist; at 3 µM; active compounds read high;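 also: 0% = DMSO plus EC80 beta-PEA response and 100% = DMSO alone without agonist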
Sequence (Q96RJ0 whole entry, looked up): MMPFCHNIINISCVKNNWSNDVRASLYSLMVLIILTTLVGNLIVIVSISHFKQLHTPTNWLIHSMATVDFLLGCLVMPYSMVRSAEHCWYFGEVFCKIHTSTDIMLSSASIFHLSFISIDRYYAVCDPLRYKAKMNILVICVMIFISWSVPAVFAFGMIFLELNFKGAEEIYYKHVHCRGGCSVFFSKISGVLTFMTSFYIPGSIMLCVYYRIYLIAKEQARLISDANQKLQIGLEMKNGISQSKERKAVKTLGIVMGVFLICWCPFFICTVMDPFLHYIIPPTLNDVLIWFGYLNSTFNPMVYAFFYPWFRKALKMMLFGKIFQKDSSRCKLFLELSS
Outline: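 Assay system: RD-HGA16 CHO cells with stable hTAAR1 and Gα16 / Reagent: EC80 β-phenethylamine stimulus / Doses: 3 µM, single point / Timing: dye loading 75 min at 37 °C, then 30 min room temperature / Measured by: Fluo-8 intracellular calcium dye fluorescence, real-time kinetic reads / Controls: vehicle wells and EC80 agonist wells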

Compound	inhibition
Cc1ccc(O)c(NC(=S)NC(=O)COc2ccc(Br)cc2)c1	98.5% (active)
COc1ccc(C(=O)NNC(=S)NC(=O)c2ccccc2)cc1	66.3% (active)
COC(=O)[C@]12C[C@H](CC(=O)NCCc3ccccc3OC)C(=O)N(Cc3ccccc3)C1=C[C@H](C(C)C)O[C@@H]2C1CC1	-27.5% (inactive)
O=C(NCCc1ccc(F)cc1)c1ccc(S(=O)(=O)N2CCCCC2)cc1	-0.8% (inactive)
Cc1ccc(C)c(CN2CCC(CNC(=O)C3CCCN(c4ncnc5c4nc4n5CCCCC4)C3)CC2)c1 (stereo not given)	-10.2% (inactive)
C/C(=N/O)c1ccc(N2C(=O)C3C4C=CC(C3C2=O)C2C3C(=O)N(c5ccc(/C(C)=N/O)cc5)C(=O)C3C42)cc1 (stereo not given)	-2.86% (inactive)
O=C(NCCCc1ccccc1)C(=O)c1c[nH]c2ccccc12	-6.38% (inactive)
O=S(=O)(c1cccs1)N1CCCc2nc(-c3ccc(Br)cc3)ccc21	58% (active)
O=C1/C(=C/c2cccs2)SC(=S)N1C1CCS(=O)(=O)C1 (stereo not given)	-5.52% (inactive)
CCN(CC)c1ccc2oc(=O)c(C)nc2c1	49.8% (active)
COc1ccc(CNC(=O)CN2C(=O)c3ccccc3S2(=O)=O)cc1	17.9% (inactive)
CN(c1ccccc1)S(=O)(=O)c1ccc(Cl)c(C(=O)OCC(N)=O)c1	-0.08% (inactive)
CCCN1C(=O)c2[nH]nc(-c3ccccc3)c2C1c1ccccc1 (stereo not given)	-18.5% (inactive)
COC(=O)[C@]12C[C@H](CC(=O)NCc3ccc(C)o3)C(=O)N(CCC3=CCCCC3)C1=C[C@H](C(C)(C)C)O[C@@H]2C	-24.7% (inactive)
O=c1oc2ccccc2c(=O)c2ccccc12	3.02% (inactive)
CCCc1cc(C(=O)Nc2ccc(C(=O)OC)cc2)cs1	50.5% (active)
COc1ccc(-c2ccc(CN3C(CC(C)C)C(=O)N(Cc4cn(CC5CCCCC5)nn4)CCS3(=O)=O)cc2)cc1 (stereo not given)	-8.03% (inactive)
COc1ccc(CNC(=O)COC(=O)c2sccc2C)cc1OC	-9.87% (inactive)
CCC(C(=O)NCc1ccccc1)n1c(Cc2cc(F)cc(F)c2)nc2ccccc21 (stereo not given)	-4.56% (inactive)
O=C(CSc1nc2[nH]c(=O)[nH]c(=O)c2s1)Nc1cccc(F)c1	-17.1% (inactive)
O=C(OCC(=O)N1CCOCC1)c1ccc2ccccc2c1	-11.6% (inactive)
CC(=O)Nc1cccc(NC(=O)c2ccc3c(c2)CCN3S(C)(=O)=O)c1	50% (active)

Compound	inhibition
CNS(=O)(=O)c1cccc(C(=O)OCC(=O)N2c3ccccc3NC(=O)C2(C)C)c1	0.12% (inactive)
CCN(CC)Cc1c(C(=O)N/N=C/c2cccc(OCc3ccc(F)cc3)c2)nnn1-c1nonc1N	-24.4% (inactive)
Cc1noc(C)c1S(=O)(=O)N(CC(=O)NCc1ccc(Cl)cc1)c1ccc2c(c1)OCO2	-0.54% (inactive)
CCCCCc1c(-c2ccc(OC)c(OC)c2)ncn1CCc1ccccc1OC	73.9% (active)
CN(C)C(=O)N1CCN(C(=O)[C@@H](Cc2ccccc2)NC(=O)[C@H]2O[C@@H](n3ccc(N)nc3=O)[C@H](O)[C@@H]2O)CC1	-11.3% (inactive)
NC(=O)C1=C[C@@H](c2csc3ccccc23)C[C@@H](OCc2ccc(CO)cc2)O1	17.2% (inactive)
C/C(=N\N1CCN(Cc2ccc(C)cc2)CC1)c1ccco1	-4.82% (inactive)
C[C@H](NC(=O)[C@@H]1CCCN1C(=O)[C@@H]1CCCN1C(=O)c1ccccc1)c1ccccc1	2.01% (inactive)
COc1ccc(N(CC(=O)N/N=C/c2cccc3c2OCCO3)S(=O)(=O)c2ccc(NC(C)=O)cc2)cc1	29.3% (inactive)
CCCCc1nc(NCc2ccccc2)c(C#N)c2c1CCCC2	-12.6% (inactive)
CCCc1ccc(OCC(=O)NNC(=S)NC(=O)c2ccco2)cc1	74.2% (active)
OC(CCl)CCl	-9.09% (inactive)
O=C(NNC(=S)Nc1ccc(Br)cc1Cl)c1ccco1	-2.77% (inactive)
COc1ccc(-n2nc(C(=O)NCC(=O)N3CCC(C(N)=O)CC3)c3ccccc3c2=O)cc1OC	1.2% (inactive)
COc1ccc(N2c3ccccc3CN(Cc3ccccc3)[C@@H](C)[C@H]2Cc2ccc(-c3ccccc3)cc2)cc1	-11.9% (inactive)
COc1ccc(Br)cc1S(=O)(=O)N1CCN=C1C	-4.85% (inactive)
COc1ccc(Sc2ccc(NC(=O)c3cccc(Cl)c3)cc2C#N)cc1	48.8% (active)
CCOC(=O)C1CSCCS(=O)(=O)N1Cc1ccc(Cl)cc1 (stereo not given)	-2.26% (inactive)
COc1ccc(C2=CN(Cc3ccccc3)C(c3ccc(OC)cc3)CC2=O)cc1 (stereo not given)	-4.92% (inactive)
Cc1cc(C)nc(SC2CCCCC2NS(=O)(=O)c2ccc(Cl)cc2)n1 (stereo not given)	-8.5% (inactive)
S=C(Nc1ccc(Br)cc1Cl)NC1CCN(Cc2ccccc2)CC1	0.09% (inactive)
COc1ccc(N/N=C2/CCCCC2=O)cc1	-11.3% (inactive)

Compound	inhibition
COC(=O)COc1ccc(S(=O)(=O)N2CCOCC2)cc1	-11.5% (inactive)
COc1ccc(-c2nc3cnccn3c2NC(C)(C)CC(C)(C)C)cc1O	48.6% (active)
CN(CC(=O)O)S(=O)(=O)c1ccc2oc3ccccc3c2c1	-5.94% (inactive)
COC(=O)c1c(-c2ccc(OC)cc2)c2c(c3c4cc(OC)ccc4n(S(=O)(=O)c4ccc(F)cc4)c13)C(=O)N(C)C2	-12.2% (inactive)
Cc1ccc2nc(COc3ccc(N(C)S(=O)(=O)c4ccccc4)cc3)cc(=O)n2c1	36% (inactive)
COc1ccc(CN(C)C(=O)c2cc(-c3ccc(C)cc3C)nc3ccccc23)c(OC)c1OC	72.6% (active)
Cc1ccnc(NC(=O)C2CCN(S(=O)(=O)c3c(C)c(C)cc(C)c3C)CC2)c1	50% (active)
O=C(Nc1ccccc1)c1ccc2nsnc2c1	-3.37% (inactive)
O=C(COC(=O)Cc1c[nH]c2ccccc12)NCCc1ccccc1	-12.2% (inactive)
C=CC[C@]12C[C@@]3(O[C@H](c4ccc(C(F)(F)F)cc4)N=C3C[C@H](c3ccc(OC)cc3)[C@H]1C)N(C1CCN(Cc3ccccc3)CC1)C2=O	-52.6% (inactive)
CCn1cc(/C=C2/SC(=S)NC2=O)c(C)n1	-4.35% (inactive)
COc1cc(NS(=O)(=O)c2ccc(N/C=C(\C=O)c3nc4cc(Cl)ccc4o3)cc2)nc(OC)n1	16.2% (inactive)
O=C(O)c1ccc(S(=O)(=O)c2ccccc2)s1	7.73% (inactive)
O=C(NCCc1ccc(Cl)cc1)C1CCCN1C(=O)NCc1ccccc1 (stereo not given)	-9.56% (inactive)
CC(=O)Nc1ccc(NC(=O)COC(=O)C2CCC(C(C)(C)C)CC2)cc1 (stereo not given)	65.2% (active)
CC(C)N1C(=O)c2ccccc2NC(=O)C1C(=O)NCc1cccs1 (stereo not given)	-8.37% (inactive)
c1ccc(CSc2ncnc3c2sc2nc(N4CCOCC4)c4c(c23)CCCC4)cc1	-16.6% (inactive)
CCn1cc(CCC(=O)NCc2ccc(F)cc2)c2ccccc21	8.18% (inactive)
COc1ccc2[nH]c(=O)c(CN(Cc3cccnc3)S(=O)(=O)c3ccccc3F)cc2c1	69.4% (active)
O=C(NC1CCCCC1)C(c1cc2ccccc2o1)n1c(=O)c(-c2ccco2)nc2ccccc21 (stereo not given)	-22.4% (inactive)
O=C(NC1CCCC1)C1c2ccccc2OCC(=O)N1Cc1ccccc1 (stereo not given)	-5.5% (inactive)
CCC1CCCCN1CCNS(=O)(=O)c1ccc2c(c1)CCN2C(C)=O (stereo not given)	-5.09% (inactive)

Compound	inhibition
O=C(C1=C[C@H](c2ccc(C(F)(F)F)cc2)C[C@H](OCc2ccc(CO)cc2)O1)N1CCN(Cc2ccccc2)CC1	7.66% (inactive)
C=CCC[C@H](CCCCC)OC(=O)/C=C/[C@H](O)[C@@H](O)C[C@@H](O)CC=C	-19.3% (inactive)
COc1ccc(C(=O)C(OP(=O)(OC)OC)c2ccccc2OC)cc1 (stereo not given)	-8.05% (inactive)
O=C(COC(=O)c1ccccc1SCC(=O)N1CCCC1)Nc1ccccc1OC(F)F	56.5% (active)
COc1cccc(-c2nnc(N(C)C(=O)c3ccno3)s2)c1	8.59% (inactive)
Cc1ccc(-c2nc3c(Cl)cc(C(F)(F)F)cn3c2Cc2cccc(Cl)c2)cc1	3.71% (inactive)
Cc1c(C(=O)Nc2cccc(S(=O)(=O)N3CCOCC3)c2)oc2ccccc12	13.3% (inactive)
CCC(c1nnnn1Cc1ccco1)N(CCc1ccccc1)Cc1cc2ccc(OC)cc2[nH]c1=O (stereo not given)	85.2% (active)
Cc1ccc(NC(=O)COC(=O)C2CC2)cc1S(=O)(=O)N1CCOCC1	-10.1% (inactive)
Cc1ccc(CN(CC(=O)NC2CCCCC2)C(=O)c2csnn2)cc1	10.9% (inactive)
CCCCCCN1CCN(C2CN(Cc3cn(Cc4ccc(F)cc4)nn3)S(=O)(=O)C2)CC1 (stereo not given)	-26.8% (inactive)
Cc1ccc(CNC(=O)c2ccccc2CCc2ccccc2)cc1	49.7% (active)
C(#CCN1CCOCC1)CCCN1CCOCC1	-21.3% (inactive)
COc1ccc(C(=O)CCC(=O)Nc2cccnc2)c(OC)c1	-6.73% (inactive)
COC(=O)c1cc(OC)c(OC)cc1NC(=O)CSc1ccc(C)cc1	-0.75% (inactive)
CC(C)c1ccc(C=NNc2ccc([N+](=O)[O-])cn2)cc1	17.1% (inactive)
Cn1c(=O)c2ccccc2n(CC(=O)Nc2ccc3c(c2)OCCO3)c1=O	-4.86% (inactive)
CC(C)CC1NC(=O)c2cc(Cl)ccc2-n2c1nc1ccccc1c2=O (stereo not given)	-6.66% (inactive)
Cc1cccc(C)c1NC(=O)C(c1ccc(C(F)(F)F)cc1)n1c(=O)c(-c2ccco2)nc2ccccc21 (stereo not given)	-9.78% (inactive)
